Data set [1] is described as follows: folding enthalpy; higher = less favourable; fluorescence melt of hairpins on a sequencing array, two-state fit. As to conditions: sodium 0.088 M. In a few lines:
(§1)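 Bootstrapped two-state fits yielded melting temperature and folding enthalpy for library hairpins. Cy3 fluorescence, with annealed Cy3 and quencher oligos, was imaged on a sequenced MiSeq flow cell in 50 mM Na-HEPES pH 8.0, 25 mM NaCl in 2.5 °C steps up to 60 °C, and normalised to pre-quench Cy3 and to control constructs. Four replicates were combined by inverse variance, and fitted temperatures were raised by 9.35 °C to match UV melts.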

Data set [2] in a line: melting temperature; fluorescence melt of hairpins on a sequencing array, two-state fit, raised by 9.35 °C to match UV melts. As to conditions: sodium 0.088 M. In a few lines:
as §1

Regarding GATCTGGGCCAGATC ((((((...)))))), in data set [1], the folding enthalpy is -51.8 kcal/mol. In addition, the Tm in data set [2] was 53.2 °C.
The matching figures for GATCTGGGTACAGATC ((((((....)))))): -38.7 kcal/mol and 57.7 °C.
For GATCTGGTAGCAGATC ((((((....)))))), in data set [1], the folding enthalpy was -36.6 kcal/mol. Further, in data set [2], the Tm was found to be 52.2 °C.
Taken in the same sequence, the figures for GATCTGGTCACAGATC ((((((....)))))) were -40.3 kcal/mol and 62.1 °C.
GATCTGGTGCCAGATC ((((((....)))))): in data set [1], the folding enthalpy is -46.6 kcal/mol. Besides, the Tm in data set [2] is 52.2 °C.
Taken in the same sequence, the figures for GATCTGTAAGCAGATC ((((((....)))))) were -49.9 kcal/mol and 51.4 °C.
As to GATCTGTACACAGATC ((((((....)))))), the folding enthalpy in data set [1] is -37.4 kcal/mol. Moreover, the Tm in data set [2] was 54.6 °C.
The matching figures for GATCTGTAGTCAGATC ((((((....)))))): -35.5 kcal/mol and 49.1 °C.
Taken in the same sequence, the figures for GATCTGTCTACAGATC ((((((....)))))) were -47.5 kcal/mol and 54.9 °C.
Taken in the same sequence, the figures for GATCTGTGAACAGATC ((((((....)))))) were -43 kcal/mol and 52.9 °C.
GATCTGTGACAGATC ((((((...)))))): the folding enthalpy in data set [1] is -31.5 kcal/mol. Moreover, the Tm in data set [2] is 48.8 °C.
In the case of GATCTGTGTCAGATC ((((((...)))))), in data set [1], the folding enthalpy is -34.1 kcal/mol. In data set [2], the Tm amounted to 50.6 °C.
The matching figures for GATCTGTTGCAGATC ((((((...)))))): -36.5 kcal/mol and 48.7 °C.
The matching figures for GATCTGTTGTCAGATC ((((((....)))))): -37.1 kcal/mol and 50.9 °C.
The matching figures for GATCTGTTTTCAGATC ((((((....)))))): -49.9 kcal/mol and 51.4 °C.
Consider GATCTTAAATAAGATC ((((((....)))))), for which, in data set [1], the folding enthalpy is -31.9 kcal/mol. Also, in data set [2], the Tm turned out to be 38.5 °C.
On to GATCTTAACAAGATC ((((((...)))))), for which the folding enthalpy in data set [1] was -31.9 kcal/mol. Also, the Tm in data set [2] amounted to 45.6 °C.
Take GATCTTAAGAAAGATC ((((((....)))))): the folding enthalpy in data set [1] was -22.1 kcal/mol. The Tm in data set [2] worked out at 36 °C.
On to GATCTTAAGAAGATC ((((((...)))))), for which the folding enthalpy in data set [1] is -25.5 kcal/mol. For the same sequence, in data set [2], the Tm worked out at 40.5 °C.
Taken in the same sequence, the figures for GATCTTACAAAAGATC ((((((....)))))) were -26.4 kcal/mol and 39.6 °C.
The matching figures for GATCTTACAAAGATC ((((((...)))))): -32.2 kcal/mol and 44.4 °C.
Taken in the same sequence, the figures for GATCTTACGTAAGATC ((((((....)))))) were -63 kcal/mol and 48.3 °C.
Take GATCTTACTAAAGATC ((((((....)))))): in data set [1], the folding enthalpy is -33 kcal/mol. Besides, in data set [2], the Tm was 43 °C.
On to GATCTTAGAAAGATC ((((((...)))))), for which the folding enthalpy in data set [1] is -31.3 kcal/mol. Also, in data set [2], the Tm amounted to 41.5 °C.
The matching figures for GATCTTAGAGAAGATC ((((((....)))))): -21.1 kcal/mol and 37.7 °C.
With GATCTTAGCAAGATC ((((((...)))))), the folding enthalpy in data set [1] was -31.9 kcal/mol. The Tm in data set [2] was found to be 46.2 °C.
The matching figures for GATCTTAGCGAAGATC ((((((....)))))): -31.2 kcal/mol and 43.4 °C.
Taken in the same sequence, the figures for GATCTTAGGGAAGATC ((((((....)))))) were -26.3 kcal/mol and 41.5 °C.
Consider GATCTTATAAAAGATC ((((((....)))))), for which the folding enthalpy in data set [1] is -25.5 kcal/mol. In data set [2], the Tm was 40 °C.
For the sequence GATCTTATGTAAGATC ((((((....)))))), in data set [1], the folding enthalpy was -36.6 kcal/mol. Also, in data set [2], the Tm is 45.2 °C.
Taken in the same sequence, the figures for GATCTTATTGAAGATC ((((((....)))))) were -31.5 kcal/mol and 41.8 °C.
The matching figures for GATCTTCAAAAAGATC ((((((....)))))): -27.3 kcal/mol and 40.4 °C.
Consider GATCTTCAAAAGATC ((((((...)))))), for which, in data set [1], the folding enthalpy was -19.2 kcal/mol. In addition, the Tm in data set [2] amounted to 41 °C.
Taken in the same sequence, the figures for GATCTTCACCAAGATC ((((((....)))))) were -35.5 kcal/mol and 41.9 °C.
Taken in the same sequence, the figures for GATCTTCATAAAGATC ((((((....)))))) were -35.6 kcal/mol and 43.5 °C.
In the case of GATCTTCCGAAAGATC ((((((....)))))), the folding enthalpy in data set [1] was -29.7 kcal/mol. In addition, the Tm in data set [2] came out at 43.2 °C.
The matching figures for GATCTTCCGCAAGATC ((((((....)))))): -35.4 kcal/mol and 42.5 °C.
The matching figures for GATCTTCCGTAAGATC ((((((....)))))): -29.8 kcal/mol and 43.8 °C.
